In ChEMBL document CHEMBL2176952, “Anticancer activity and cellular repression of c-MYC by the G-quadruplex-stabilizing 11-piperazinylquindoline is not dependent on direct targeting of the G-quadruplex in the c-MYC promoter” (J Med Chem, 2012):
One block for each compound: values may come before it. Activity calls are given as the source filed them. The rule behind the calls is not given here.

What was measured:
Raji = assay: Cytotoxicity against human Raji cells after 96 hrs by MTS assay; assay type: functional, cell-based
Outline: (§1)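 MTS viability after 96 h exposure. HCT-116 grown in DMEM, Raji in RPMI-1640, each with 10% FBS and penicillin/streptomycin at 37 °C, 5% CO2, kept in exponential growth. Compound spanned a 5–6 log range in 0.5 log steps. IC50 from non-linear regression; biological triplicates.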

HCT-116 [1] = assay: Cytotoxicity against human HCT116 cells after 96 hrs by MTS assay; assay type: functional, cell-based; conditions: HCT-116, 96 h; outline: as §1
Nucleic Acid [2] = assay: Thermal stability of c-MYC G-quadruplex DNA assessed as change in melting temperature at DNA:compound ratio 1:1 by spectropolarimeter analysis; assay type: nucleic-acid assay
Outline: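 c-MYC G-quadruplex at 5 μM in 50 mM Tris-HCl pH 7.4, held 10 min at 25 °C, heated 10 min at 95 °C and air-cooled over ~30 min. Compound then added at 1 equivalent. Melting followed by CD spectropolarimetry; ΔTm = Tm with compound minus Tm of control.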

CA46 = assay: Cytotoxicity against human CA46 cells after 24 hrs by MTS assay; assay type: functional, cell-based; conditions: CA46, 24 h
Nucleic Acid [3] = assay: Binding affinity to PDGFRbeta G-quadruplex DNA in human HCT116 cells assessed as change in PDGFRbeta mRNA expression at 23 uM up to 48 hrs by RT-PCR analysis; assay type: cell-based; conditions: HCT-116
HCT-116 [4] = assay: Cytotoxicity against human HCT116 cells after 24 hrs by MTS assay; assay type: functional, cell-based; conditions: HCT-116, 24 h
Nucleic Acid [5] = assay: Binding affinity to VEGFA G-quadruplex DNA in human HCT116 cells assessed as change in VEGFA mRNA expression at 23 uM up to 48 hrs by RT-PCR analysis; assay type: cell-based; conditions: HCT-116
Nucleic Acid [6] = assay: Binding affinity to hTERT G-quadruplex DNA in human HCT116 cells assessed as downregulation of hTERT mRNA expression at 23 uM by RT-PCR analysis; assay type: cell-based; conditions: HCT-116, TDE = time-dependent effect
Nucleic Acid [7] = assay: Binding affinity to dGdC DNA at 2 uM after 48 hrs by competition dialysis method; assay type: nucleic-acid assay
Outline: (§2)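 DNA at 75 μM in 50 mM Tris-HCl with 25 mM KCl. Duplexes annealed by heating to 95 °C then slow cooling at 1 °C/min. G-quadruplexes formed by 95 °C for 10 min with rapid air cooling, topology checked by CD. Dialysed 48 h in a cold room against BPES with 25 mM KCl and 2 μM compound. Bound compound measured by UV absorbance against a standard curve, expressed per binding site. Run in duplicate.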

Nucleic Acid [8] = assay: Binding affinity to HIF1alpha G-quadruplex DNA in human HCT116 cells assessed as change in HIF1alpha mRNA expression at 31 uM up to 48 hrs by RT-PCR analysis; assay type: cell-based; conditions: HCT-116
Nucleic Acid [9] = assay: Binding affinity to HIF1alpha G-quadruplex DNA in human HCT116 cells assessed as change in HIF1alpha mRNA expression at 23 uM up to 48 hrs by RT-PCR analysis; assay type: cell-based; conditions: HCT-116
Nucleic Acid [10] = assay: Decrease of c-MYC G-quadruplex DNA-mediated c-MYC expression in exon1 in human CA46 cells at 19.4 uM at 48 hrs by exon-specific assay; assay type: cell-based
Nucleic Acid [11] = assay: Decrease of c-MYC G-quadruplex DNA-mediated c-MYC expression in exon1 in human CA46 cells at 19.4 uM at 6 hrs by exon-specific assay; assay type: cell-based
Nucleic Acid [12] = assay: Decrease of c-MYC G-quadruplex DNA-mediated c-MYC expression in exon1 in human CA46 cells at 19.4 uM at 24 hrs by exon-specific assay; assay type: cell-based
Nucleic Acid [13] = assay: Binding affinity to c-MYC G-quadruplex DNA in human HCT116 cells assessed as decrease in c-MYC mRNA expression at 23 uM from 6 to 48 hrs by RT-PCR analysis; assay type: cell-based; conditions: HCT-116
Nucleic Acid [14] = assay: Binding affinity to c-MYC G-quadruplex DNA at 2 uM after 48 hrs by competition dialysis method; assay type: nucleic-acid assay; outline: as §2
Nucleic Acid [15] = assay: Binding affinity to dAdT DNA at 2 uM after 48 hrs by competition dialysis method; assay type: nucleic-acid assay; outline: as §2
HCT-116 [16] = assay: Increase in VEGFA G-quadruplex DNA expression in human HCT116 cells by qPCR analysis; assay type: functional, cell-based
Nucleic Acid [17] = assay: Binding affinity to c-MYC G-quadruplex DNA in human HCT116 cells assessed as decrease in c-MYC mRNA expression at 31 uM at 48 hrs by RT-PCR analysis; assay type: cell-based; conditions: HCT-116
Nucleic Acid [18] = assay: Decrease of c-MYC G-quadruplex DNA-mediated c-MYC expression in exon1 in human CA46 cells at 2.8 uM at 24 hrs by exon-specific assay; assay type: cell-based
Nucleic Acid [19] = assay: Binding affinity to hTERT G-quadruplex DNA in human HCT116 cells assessed as downregulation of hTERT mRNA expression at 31 uM at 48 hrs by RT-PCR analysis; assay type: cell-based; conditions: HCT-116
Nucleic Acid [20] = assay: Binding affinity to hTERT G-quadruplex DNA in human HCT116 cells assessed as downregulation of hTERT mRNA expression at 31 uM at 24 hrs by RT-PCR analysis; assay type: cell-based; conditions: HCT-116
Nucleic Acid [21] = assay: Decrease of c-MYC G-quadruplex DNA-mediated c-MYC expression in exon1 in human CA46 cells at 2.8 uM at 6 hrs by exon-specific assay; assay type: cell-based
Nucleic Acid [22] = assay: Binding affinity to PDGFRbeta G-quadruplex DNA at 2 uM after 48 hrs by competition dialysis method; assay type: nucleic-acid assay; outline: as §2
Nucleic Acid [23] = assay: Binding affinity to hTERT G-quadruplex DNA at 2 uM after 48 hrs by competition dialysis method; assay type: nucleic-acid assay; outline: as §2
Nucleic Acid [24] = assay: Binding affinity to HIF1alpha G-quadruplex DNA at 2 uM after 48 hrs by competition dialysis method; assay type: nucleic-acid assay; outline: as §2
Nucleic Acid [25] = assay: Binding affinity to PDGFRbeta G-quadruplex DNA in human HCT116 cells assessed as downregulation of PDGFRbeta mRNA expression at 31 uM at 48 hrs by RT-PCR analysis; assay type: cell-based; conditions: HCT-116
Nucleic Acid [26] = assay: Decrease of c-MYC G-quadruplex DNA-mediated c-MYC expression in exon1 in human CA46 cells at 2.8 uM at 48 hrs by exon-specific assay; assay type: cell-based
Nucleic Acid [27] = assay: Binding affinity to hTERT G-quadruplex DNA in human HCT116 cells assessed as downregulation of hTERT mRNA expression at 31 uM at 6 hrs by RT-PCR analysis; assay type: cell-based; conditions: HCT-116
Nucleic Acid [28] = assay: Binding affinity to PDGFRbeta G-quadruplex DNA in human HCT116 cells assessed as downregulation of PDGFRbeta mRNA expression at 31 uM at 6 hrs by RT-PCR analysis; assay type: cell-based; conditions: HCT-116
Nucleic Acid [29] = assay: Binding affinity to PDGFRbeta G-quadruplex DNA in human HCT116 cells assessed as downregulation of PDGFRbeta mRNA expression at 31 uM at 24 hrs by RT-PCR analysis; assay type: cell-based; conditions: HCT-116
Nucleic Acid [30] = assay: Binding affinity to c-MYC G-quadruplex DNA in human HCT116 cells assessed as decrease in c-MYC mRNA expression at 31 uM at 6 hrs by RT-PCR analysis; assay type: cell-based; conditions: HCT-116

Structure (SMILES): CN(C)CCN1CCN(c2c3cc(-c4ccncc4)ccc3nc3c2[nH]c2ccccc23)CC1
IC50 (Raji): 45 µM
IC50 (HCT-116 [1]): 20.9 µM
ΔTm (Nucleic Acid [2]): 8.6 °C

Structure (SMILES): COCCCN1CCN(c2c3ccccc3nc3c2[nH]c2ccccc23)CC1
IC50 (Raji): 21.3 µM
IC50 (HCT-116 [1]): 6.3 µM
ΔTm (Nucleic Acid [2]): 6.3 °C

Structure (SMILES): c1ccc2c(-c3ccc(CCN4CCOCC4)cc3)c3[nH]c4ccccc4c3nc2c1
IC50 (Raji): > 100 µM
IC50 (HCT-116 [1]): > 100 µM
ΔTm (Nucleic Acid [2]): 1.9 °C

Structure (SMILES): c1ccc2c(N3CCN(CCN4CCOCC4)CC3)c3[nH]c4ccccc4c3nc2c1
IC50 (Raji): 52.9 µM
IC50 (HCT-116 [1]): 9.1 µM
ΔTm (Nucleic Acid [2]): 5.9 °C

Structure (SMILES): CCN(CC)CCNc1c2ccccc2nc2c1[nH]c1ccccc12
IC50 (Raji): 0.7 µM
IC50 (HCT-116 [1]): 0.11 µM
IC50 (CA46): 10 µM
ΔTm (Nucleic Acid [2]): 5.2 °C

Structure (SMILES): CCN(CC)CCN1CCN(c2c3ccccc3nc3c2[nH]c2ccccc23)CC1
IC50 (Raji): 26 µM
IC50 (HCT-116 [1]): 3.4 µM
ΔTm (Nucleic Acid [2]): 10.3 °C

Structure (SMILES): CN(C)CCN1CCN(c2c3cc(-c4ccc(F)c(F)c4)ccc3nc3c2[nH]c2ccccc23)CC1
IC50 (Raji): 5.8 µM
IC50 (HCT-116 [1]): 3.7 µM
ΔTm (Nucleic Acid [2]): 6.5 °C

Structure (SMILES): OCCCN1CCN(c2c3ccccc3nc3c2[nH]c2ccccc23)CC1
IC50 (Raji): > 100 µM
IC50 (HCT-116 [1]): 2.4 µM
ΔTm (Nucleic Acid [2]): 1.3 °C

Structure (SMILES): c1ccc2c(N3CCN(CCN4CCCCC4)CC3)c3[nH]c4ccccc4c3nc2c1
IC50 (Raji): 56.1 µM
IC50 (HCT-116 [1]): 0.5 µM
ΔTm (Nucleic Acid [2]): 8.8 °C

Structure (SMILES): CN(C)CCN1CCN(c2c3cc(-c4ccc(CCN5CCOCC5)cc4)ccc3nc3c2[nH]c2ccccc23)CC1
IC50 (Raji): 10.8 µM
IC50 (HCT-116 [1]): 3.8 µM
ΔTm (Nucleic Acid [2]): 13.1 °C

Structure (SMILES): c1ccc2c(N3CCNCC3)c3[nH]c4ccccc4c3nc2c1
IC50 (Raji): 33.9 µM
IC50 (HCT-116 [1]): 4.3 µM
ΔTm (Nucleic Acid [2]): 6.7 °C

Now from value to compound, other results behind:

ΔTm (Nucleic Acid [2]): 11.4 °C
Structure (SMILES): CN(C)CCCN1CCN(c2c3ccccc3nc3c2[nH]c2ccccc23)CC1
IC50 (Raji): 11.8 µM
IC50 (HCT-116 [1]): 0.9 µM

ΔTm (Nucleic Acid [2]): 3 °C
Structure (SMILES): CN1CCN(c2c3ccccc3nc3c2[nH]c2ccccc23)CC1
IC50 (Raji): 5.44 µM
IC50 (HCT-116 [1]): 3.5 µM

ΔTm (Nucleic Acid [2]): 2.8 °C
Structure (SMILES): CN(C)CCCn1c2ccccc2c2nc3ccccc3c(N3CCN(C)CC3)c21
IC50 (Raji): 7.03 µM
IC50 (HCT-116 [1]): 2.98 µM

ΔTm (Nucleic Acid [2]): 6.7 °C
Activity (Nucleic Acid [7]): Active
Activity (Nucleic Acid [14]): Active
Activity (Nucleic Acid [15]): Active
Structure (SMILES): CN(C)CCN1CCN(c2c3ccccc3nc3c2[nH]c2ccccc23)CC1
Activity (Nucleic Acid [3]): Active
IC50 (Raji): 2.33 µM
IC50 (HCT-116 [1]): 0.97 µM
IC50 (HCT-116 [4]): 23 µM
Activity (Nucleic Acid [5]): Active
Activity (Nucleic Acid [6]): tde
IC50 (CA46): 19.4 µM
Activity (Nucleic Acid [8]): inactive
Activity (Nucleic Acid [9]): inactive
Activity (Nucleic Acid [10]): inactive
Activity (Nucleic Acid [11]): inactive
Activity (Nucleic Acid [12]): inactive
Activity (Nucleic Acid [13]): Active

ΔTm (Nucleic Acid [2]): 16.5 °C
Activity (Nucleic Acid [22]): Active
Activity (Nucleic Acid [7]): Active
Activity (Nucleic Acid [23]): Active
Activity (Nucleic Acid [24]): Active
Activity (Nucleic Acid [15]): Active
Structure (SMILES): CN(C)CCCn1c2ccccc2c2nc3ccccc3c(N3CCN(CCN(C)C)CC3)c21
IC50 (Raji): 3.1 µM
IC50 (HCT-116 [1]): 3.4 µM
IC50 (HCT-116 [4]): 31 µM
Activity (HCT-116 [16]): Active
Activity (Nucleic Acid [17]): inactive
Activity (Nucleic Acid [18]): inactive
IC50 (CA46): 2.8 µM
Activity (Nucleic Acid [19]): inactive
Activity (Nucleic Acid [20]): Active
Activity (Nucleic Acid [21]): inactive
Activity (Nucleic Acid [8]): inactive
Activity (Nucleic Acid [9]): inactive
Activity (Nucleic Acid [25]): inactive
Activity (Nucleic Acid [26]): inactive
Activity (Nucleic Acid [27]): Active
Activity (Nucleic Acid [28]): Active
Activity (Nucleic Acid [29]): Active
Activity (Nucleic Acid [30]): Active
